# Laboratory results: ChEMBL document CHEMBL3588765, “Synthesis and molecular docking of 1,2,3-triazole-based sulfonamides as aromatase inhibitors” (Bioorg Med Chem, 2015)
# Tests used:
# Vero = assay: Cytotoxicity against african green monkey Vero cells after 4 days by green fluorescent protein detection method; type: cell-based; details: Chlorocebus sabaeus, 96 h
# Aromatase = biological target: T1, Aromatase (Homo sapiens, UniProt P11511); assay: Inhibition of CYP19 (unknown origin) using O-benzyl fluorescein benzyl ester substrate preincubated for 10 mins by fluorimetric analysis relative to control
# T1 sequence (P11511 whole entry): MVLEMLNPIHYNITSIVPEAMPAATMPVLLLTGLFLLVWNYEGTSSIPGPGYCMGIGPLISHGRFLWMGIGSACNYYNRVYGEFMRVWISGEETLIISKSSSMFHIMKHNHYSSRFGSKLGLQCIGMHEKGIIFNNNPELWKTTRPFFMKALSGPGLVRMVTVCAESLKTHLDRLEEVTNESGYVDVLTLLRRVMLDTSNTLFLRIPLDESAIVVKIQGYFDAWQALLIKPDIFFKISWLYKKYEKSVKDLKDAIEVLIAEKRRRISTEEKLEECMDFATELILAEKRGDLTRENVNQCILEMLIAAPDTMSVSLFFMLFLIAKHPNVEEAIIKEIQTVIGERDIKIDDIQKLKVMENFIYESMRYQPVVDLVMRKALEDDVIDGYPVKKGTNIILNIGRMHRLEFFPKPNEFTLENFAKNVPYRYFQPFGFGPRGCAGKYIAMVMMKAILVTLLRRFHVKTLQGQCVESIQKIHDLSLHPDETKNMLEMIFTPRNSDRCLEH
# Summary of the method: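 CYP19 was assayed with dibenzylfluorescein (DBF) as substrate. DBF is dealkylated by the enzyme and hydrolysed to fluorescein. Cofactor mix was 50 mM phosphate buffer pH 7.4 with an NADPH-generating system (NADP⁺, glucose-6-phosphate, MgCl₂, glucose-6-phosphate dehydrogenase). This mix was preincubated 10 min at 37 °C. Enzyme/substrate mixture (16 pmol/mL CYP19 stock, 0.2 mM DBF stock) and test sample were then added.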
# [1] = Selectivity index, ratio of IC50 for african green monkey Vero cells to IC50 for CYP19 (unknown origin)
# Summary of the method: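 Selectivity index was calculated as the IC₅₀ in GFP-Vero cells (4-day fluorescence assay) divided by the IC₅₀ in the DBF-based CYP19 fluorescence assay.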
# [2] = Solubility of the compound in phosphate buffer at pH 7.4 medium; type: physicochemical
Compound,IC50 (Aromatase) [µM],solubility [2],IC50 (Vero) [µg/mL],Ratio IC50 [1]
CC(=O)c1ccccc1OCc1cn(-c2ccc(S(=O)(=O)N3CCc4ccccc4C3)cc2)nn1,> 12.5,–,> 50,–
O=c1cc(OCc2cn(-c3ccc(S(=O)(=O)N4CCc5ccccc5C4)cc3)nn2)c2ccccc2o1,> 12.5,–,–,–
COc1cc2c(cc1OC)CN(S(=O)(=O)c1ccc(-n3cc(COc4ccccc4C)nn3)cc1)CC2,> 12.5,–,> 50,–
COc1cc2c(cc1OC)CN(S(=O)(=O)c1ccc(-n3cc(COc4ccccc4C(C)=O)nn3)cc1)CC2,> 12.5,–,–,–
COC(=O)c1ccccc1OCc1cn(-c2ccc(S(=O)(=O)N3CCc4cc(OC)c(OC)cc4C3)cc2)nn1,> 12.5,–,–,–
COc1cc2c(cc1OC)CN(S(=O)(=O)c1ccc(-n3cc(COc4ccc([N+](=O)[O-])cc4)nn3)cc1)CC2,> 12.5,–,> 50,–
COc1cc2c(cc1OC)CN(S(=O)(=O)c1ccc(-n3cc(COc4cc(C=O)ccc4OC)nn3)cc1)CC2,> 12.5,–,> 50,–
O=c1ccc2ccc(OCc3cn(-c4cccc(S(=O)(=O)N5CCc6ccccc6C5)c4)nn3)cc2o1,–,Insoluble,91.5,–
O=c1cc(OCc2cn(-c3cccc(S(=O)(=O)N4CCc5ccccc5C4)c3)nn2)c2ccccc2o1,> 12.5,–,> 50,–
Cc1c2ccncc2c(C)c2c1[nH]c1ccccc12 [ELLIPTECINE],–,–,1.94,–

# More lines, main results first:
IC50 (Aromatase) [µM],solubility [2],Compound,IC50 (Vero) [µg/mL],Ratio IC50 [1]
> 12.5,–,O=c1ccc2ccc(OCc3cn(-c4ccc(S(=O)(=O)NCCc5ccccc5)cc4)nn3)cc2o1,> 50,–
1.8,–,O=c1cc(OCc2cn(-c3ccc(S(=O)(=O)NCCc4ccccc4)cc3)nn2)c2ccccc2o1,> 50,>55.27
4.6,–,COc1ccc(CCNS(=O)(=O)c2ccc(-n3cc(-c4ccccc4)nn3)cc2)cc1OC,> 50,>23.4
2.7,–,COc1ccc(CCNS(=O)(=O)c2ccc(-n3cc(COc4ccc([N+](=O)[O-])cc4)nn3)cc2)cc1OC,> 50,>34.32
> 12.5,–,O=S(=O)(NCCc1ccccc1)c1ccc(-n2cc(-c3ccccc3)nn2)cc1,> 50,–
9.4,–,O=S(=O)(NCCc1ccccc1)c1ccc(-n2cc(COc3ccccc3)nn2)cc1,> 50,>12.24
3.4,–,O=S(=O)(NCCc1ccccc1)c1ccc(-n2cc(COc3cccc4ccccc34)nn2)cc1,> 50,>30.35
1.3,–,O=S(=O)(NCCc1ccccc1)c1ccc(-n2cc(COc3ccc4ccccc4c3)nn2)cc1,> 50,>79.37
8,–,Cc1ccc(OCc2cn(-c3ccc(S(=O)(=O)NCCc4ccccc4)cc3)nn2)cc1,> 50,>13.93
7.9,–,O=Cc1ccc(OCc2cn(-c3ccc(S(=O)(=O)NCCc4ccccc4)cc3)nn2)cc1,> 50,>13.68
2.9,–,O=[N+]([O-])c1ccc(OCc2cn(-c3ccc(S(=O)(=O)NCCc4ccccc4)cc3)nn2)cc1,> 50,>35.96
3.4,–,Cc1ccccc1OCc1cn(-c2ccc(S(=O)(=O)NCCc3ccccc3)cc2)nn1,> 50,>32.79
0.2,–,COc1cc2c(cc1OC)CN(S(=O)(=O)c1cccc(-n3cc(COc4ccc5ccc(=O)oc5c4)nn3)c1)CC2,> 50,>435.09
1.8,–,COc1cc2c(cc1OC)CN(S(=O)(=O)c1cccc(-n3cc(COc4cc(=O)oc5ccccc45)nn3)c1)CC2,86.3,48
